# Measurements gathered from unrelated publications.
# Organism: Candida albicans
# Read-out: microbial growth
Structure (SMILES),assay,system,setting,endpoint,value
Cc1c(C(N)=S)c(N)n(N)c(=O)c1C#N,well diffusion,ATCC10231,500 µg/mL,inhibition zone,19 mm
O=C(C=Cc1ccc(O)c(O)c1)Oc1ccccc1,broth dilution,SC5314,,MIC,32 µg/mL
Cc1nn(-c2ccccc2)c2c1C(c1ccco1)N(C(=O)c1ccncc1)N2 (centres unmarked),,MTCC183,,MIC,> 100 µg/mL
N#Cc1c(-c2ccc(Cl)cc2Cl)c(C(N)=S)c(N)n(N)c1=O,well diffusion,ATCC10231,500 µg/mL,inhibition zone,13 mm
COc1ccc(C2c3c(C)nn(-c4ccccc4)c3NN2C(=O)c2ccncc2)cc1 (centres unmarked),,MTCC183,,MIC,16 µg/mL
Cc1ccccc1NC(=O)C=Cc1ccc(O)c(O)c1,broth dilution,SC5314,,MIC,32 µg/mL
N#Cc1c(-c2ccc(Cl)cc2Cl)c(C(N)=O)c(N)n(N)c1=O,well diffusion,ATCC10231,500 µg/mL,inhibition zone,9 mm
O=C(C=Cc1ccc(O)c(O)c1)OCc1ccccc1,broth dilution,SC5314,,MIC,64 µg/mL
CC(C)=CCCC(C)=CC1c2c(C)nn(-c3ccccc3)c2NN1C(=O)c1ccncc1 (centres unmarked),,MTCC183,,MIC,32 µg/mL
CC(=O)N1CCN(c2ccc(OCC3COC(Cn4ccnc4)(c4ccc(Cl)cc4Cl)O3)cc2)CC1 (centres unmarked),well diffusion,ATCC10231,500 µg/mL,inhibition zone,24 mm
Cc1nn(-c2ccccc2)c2c1C(c1ccc(Cl)cc1)N(C(=O)c1ccncc1)N2 (centres unmarked),,MTCC183,,MIC,0.25 µg/mL
CN(C)c1ccc(-c2c(C(N)=O)c(N)n(N)c(=O)c2C#N)cc1,well diffusion,ATCC10231,500 µg/mL,inhibition zone,12 mm
OC(Cn1cncn1)(Cn1cncn1)c1ccc(F)cc1F,broth dilution,SC5314,48 h,MIC50,0.8 µM
CC(C)NCC(COc1cccc2ccccc12)OC(=O)C=Cc1ccc(O)c(O)c1 (centres unmarked),broth dilution,SC5314,,MIC,16 µg/mL
Cc1nn(-c2ccccc2)c2c1C(c1cncs1)N(C(=O)c1ccncc1)N2 (centres unmarked),,MTCC183,,MIC,> 100 µg/mL
O=C(C=Cc1ccc(O)c(O)c1)Oc1cccc2cccnc12,broth dilution,SC5314,,MIC,16 µg/mL
C[C@@H]1[C@H](O)[C@@H](C)/C=C/C=C/C=C/C=C/C=C/C=C/C=C/[C@H](O[C@@H]2O[C@H](C)[C@@H](O)[C@H](N)[C@@H]2O)C[C@@H]2O[C@](O)(C[C@@H](O)C[C@@H](O)[C@H](O)CC[C@@H](O)C[C@@H](O)CC(=O)O[C@H]1C)C[C@H](O)[C@H]2C(=O)O,broth dilution,ATCC60193,24 h,MIC,2 µg/mL
